In ChEMBL document CHEMBL1833859, “Discovery of novel imidazo[1,2-a]pyrazin-8-amines as Brk/PTK6 inhibitors” (Bioorg Med Chem Lett, 2011):

Legend:
[1] = AUC (0 to 6 hrs) in mouse at 100 mg/kg, po; format: ADME, organism-based; set-up: time < 6 hr, dose 100 mg/kg, route oral; conditions: plasma
Method in brief: (§1)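 Mouse pharmacokinetics, 15 animals per dose group, dosed intraperitoneally at 30 mg/kg or orally at 10, 30 or 100 mg/kg. Plasma levels were followed from 0 to 6 h.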

[2] = Cmax in mouse at 10 mg/kg, po; format: ADME, organism-based; set-up: dose 10 mg/kg, route oral; conditions: in vivo; method in brief: as §1
[3] = Cmax in mouse at 100 mg/kg, po; format: ADME, organism-based; set-up: dose 100 mg/kg, route oral; conditions: in vivo; method in brief: as §1
[4] = Cmax in mouse at 30 mg/kg, ip; format: ADME, organism-based; set-up: dose 30 mg/kg, route intraperitoneal; conditions: in vivo; method in brief: as §1
[5] = Tmax in mouse at 30 mg/kg, po; format: ADME, organism-based; set-up: dose 30 mg/kg, route oral; conditions: in vivo; method in brief: as §1
[6] = biological target: Tyrosine-protein kinase Lck (Homo sapiens, UniProt P06239); assay: Inhibition of LCK
[7] = Intrinsic clearance in human Hepatocytes assessed as per million cells; format: ADME, cell-based, Liver, Hepatocyte
[8] = AUC (0 to 6 hrs) in mouse at 10 mg/kg, po; format: ADME, organism-based; set-up: time < 6 hr, dose 10 mg/kg, route oral; conditions: plasma; method in brief: as §1
[9] = Tmax in mouse at 100 mg/kg, po; format: ADME, organism-based; set-up: dose 100 mg/kg, route oral; conditions: in vivo; method in brief: as §1
[10] = Inhibition of CYP; format: ADME
Aurora kinase B = Aurora kinase B (Homo sapiens, UniProt Q96GD4); assay: Inhibition of AurB
[11] = Tmax in mouse at 30 mg/kg, ip; format: ADME, organism-based; set-up: dose 30 mg/kg, route intraperitoneal; conditions: in vivo; method in brief: as §1
[12] = Tmax in mouse at 10 mg/kg, po; format: ADME, organism-based; set-up: dose 10 mg/kg, route oral; conditions: in vivo; method in brief: as §1
[13] = Intrinsic clearance in rat Hepatocytes assessed as per million cells; format: ADME, cell-based, Liver, Hepatocyte
[14] = Cmax in mouse at 30 mg/kg, po; format: ADME, organism-based; set-up: dose 30 mg/kg, route oral; conditions: in vivo; method in brief: as §1
[15] = AUC (0 to 6 hrs) in mouse at 30 mg/kg, po; format: ADME, organism-based; set-up: time < 6 hr, dose 30 mg/kg, route oral; conditions: plasma; method in brief: as §1
[16] = AUC (0 to 6 hrs) in mouse at 30 mg/kg, ip; format: ADME, organism-based; set-up: time < 6 hr, dose 30 mg/kg, route intraperitoneal; conditions: plasma; method in brief: as §1

Sequence of Tyrosine-protein kinase Lck (P06239 whole entry): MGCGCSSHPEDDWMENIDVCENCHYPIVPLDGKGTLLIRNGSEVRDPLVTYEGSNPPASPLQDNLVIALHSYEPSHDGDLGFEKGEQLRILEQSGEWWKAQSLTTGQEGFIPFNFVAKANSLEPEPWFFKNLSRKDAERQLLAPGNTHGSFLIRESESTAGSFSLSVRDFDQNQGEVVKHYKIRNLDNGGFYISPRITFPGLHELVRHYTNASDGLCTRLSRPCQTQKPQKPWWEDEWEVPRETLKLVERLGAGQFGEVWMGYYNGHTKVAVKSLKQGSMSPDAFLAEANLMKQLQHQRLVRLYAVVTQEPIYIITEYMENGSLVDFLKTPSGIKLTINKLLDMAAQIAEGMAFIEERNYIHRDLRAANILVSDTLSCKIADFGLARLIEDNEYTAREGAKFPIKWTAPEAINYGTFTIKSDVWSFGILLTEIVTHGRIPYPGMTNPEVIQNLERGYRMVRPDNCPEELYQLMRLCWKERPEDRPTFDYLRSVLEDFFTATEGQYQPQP
Sequence of Aurora kinase B (Q96GD4 whole entry): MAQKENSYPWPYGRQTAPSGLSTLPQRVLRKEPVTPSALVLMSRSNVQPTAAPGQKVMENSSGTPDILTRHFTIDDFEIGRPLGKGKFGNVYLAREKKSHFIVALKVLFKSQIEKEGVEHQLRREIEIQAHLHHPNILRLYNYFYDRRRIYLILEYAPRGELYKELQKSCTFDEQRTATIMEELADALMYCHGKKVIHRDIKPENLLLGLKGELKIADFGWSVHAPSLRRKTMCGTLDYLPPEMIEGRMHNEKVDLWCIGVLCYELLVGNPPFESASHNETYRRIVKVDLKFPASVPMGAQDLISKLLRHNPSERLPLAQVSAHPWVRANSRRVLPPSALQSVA

Cc1cn2c(-c3cn[nH]c3)cnc2c(Nc2ccc(C(=O)N3CCNCC3)cc2F)n1
AUC(0-t) at 6 h [1]: 8.1 µM·h
Cmax [2]: 40 nM
Cmax [3]: 1600 nM
Cmax [4]: 17900 nM
Tmax [5]: 2 h
IC50 [6]: > 20 µM
hepatocyte CLint [7]: 2 µL/min/1e6 cells
AUC(0-t) at 6 h [8]: 0.1 µM·h
Tmax [9]: 4 h
IC50 [10]: > 20 µM
IC50 (Aurora kinase B): > 20 µM
Tmax [11]: 0.5 h
Tmax [12]: 6 h
hepatocyte CLint [13]: 5.3 µL/min/1e6 cells
Cmax [14]: 420 nM
AUC(0-t) at 6 h [15]: 1.4 µM·h
AUC(0-t) at 6 h [16]: 17.1 µM·h
